Source: PubChem BioAssay
Compounds with a hit are over-represented: about 4.1% of the library has one in this group of screens.
KCNK3 block – human KCNK3 channel inhibition, primary screen; O14649; CHO-KCNK3 thallium flux, FluxOR fluorescence; hits give low values; B-score at 10 µM; actives 0.84% (n = 340,000);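 active = B-score under library mean minus 4 SD, starting fluorescence ratio at most library mean plus 5 SD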;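 also: more negative B-score means stronger inhibition of thallium flux through KCNK3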
Cl transport mod – modulates chloride dependent transport by human KCC2; Q9H2X9; KCC2 cells, thallium flux FluoZin-2 fluorescence; B-score of Tl+ flux slope (higher = more flux/activation; lower = inhibition) at 10 µM; actives 2.2% (n = 190,000); AID 1456;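 active = thallium flux slope and its plate-corrected score both differing from the plate sample mean at a set confidence after two filtering rounds, in either direction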;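 also: slope of fluorescence scaled to starting intensity during 10 to 20 s after thallium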
Target sequence (Q9H2X9 whole entry, looked up): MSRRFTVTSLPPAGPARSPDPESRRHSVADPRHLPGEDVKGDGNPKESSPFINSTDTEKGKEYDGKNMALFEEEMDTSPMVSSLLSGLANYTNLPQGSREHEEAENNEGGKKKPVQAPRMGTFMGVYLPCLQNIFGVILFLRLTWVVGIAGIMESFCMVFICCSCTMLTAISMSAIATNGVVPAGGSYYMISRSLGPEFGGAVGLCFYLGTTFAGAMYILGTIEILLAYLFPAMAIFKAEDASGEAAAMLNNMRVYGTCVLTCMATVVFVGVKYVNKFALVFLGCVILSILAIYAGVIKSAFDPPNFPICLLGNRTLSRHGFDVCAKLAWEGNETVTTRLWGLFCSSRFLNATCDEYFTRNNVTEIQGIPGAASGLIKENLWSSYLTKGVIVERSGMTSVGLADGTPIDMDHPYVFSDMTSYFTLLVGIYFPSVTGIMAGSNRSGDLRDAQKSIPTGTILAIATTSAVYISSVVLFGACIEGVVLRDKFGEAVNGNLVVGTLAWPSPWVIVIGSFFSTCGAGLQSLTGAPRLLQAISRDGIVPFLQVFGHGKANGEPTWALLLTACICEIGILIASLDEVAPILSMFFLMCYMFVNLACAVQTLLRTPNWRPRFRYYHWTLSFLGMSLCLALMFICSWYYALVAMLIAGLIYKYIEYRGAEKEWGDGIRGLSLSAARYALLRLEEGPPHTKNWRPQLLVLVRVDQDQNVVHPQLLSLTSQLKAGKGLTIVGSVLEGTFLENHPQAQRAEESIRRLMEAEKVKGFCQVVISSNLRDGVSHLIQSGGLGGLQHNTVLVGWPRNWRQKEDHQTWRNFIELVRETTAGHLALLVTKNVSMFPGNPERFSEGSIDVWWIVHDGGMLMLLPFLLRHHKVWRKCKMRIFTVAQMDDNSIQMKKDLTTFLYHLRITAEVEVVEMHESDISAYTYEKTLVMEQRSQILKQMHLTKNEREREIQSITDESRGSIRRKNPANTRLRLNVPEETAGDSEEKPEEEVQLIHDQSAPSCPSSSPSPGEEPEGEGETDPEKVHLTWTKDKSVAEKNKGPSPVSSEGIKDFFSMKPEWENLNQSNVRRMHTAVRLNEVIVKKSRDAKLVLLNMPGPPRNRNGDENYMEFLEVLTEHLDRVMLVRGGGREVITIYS
hERG rescue – hERG (human) protection from proarrhythmic block; activation (rescue from dofetilide block), less the hit threshold, % at 10 µM; AID 1511; CHO-hERG, FluxOR thallium flux, dofetilide IC70 present; actives 0.51% (n = 310,000); Q12809;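 active = activation above the mean of controls blocked by dofetilide plus 5 SD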;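 also: thallium influx through hERG after potassium depolarization seen as dye fluorescence rise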
KCNK9 inh – blocks the human KCNK9 two-pore domain potassium channel. B-score at 10 µM. actives 1.2% (n = 310,000). AID 488922. Q9NPC2. HEK293 KCNK9, FluxOR thallium flux fluorescence; hits give low values;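 active = ratio B-score over 3 SD below the library mean, with starting fluorescence within 5 SD of its mean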;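 also: negative B-score means less thallium flux so channel inhibition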
KCNQ1 inh – blocks the human KCNQ1 potassium channel. P51787. CHO-K1 KCNQ1, FluxOR thallium flux fluorescence; hits give high values. B-score at 10 µM. actives 1.3% (n = 310,000). AID 2642;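 active = compounds whose thallium flux B-score, printed positive for inhibition, exceeds three library SD while starting fluorescence stays within three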;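 also: channel opened by potassium depolarization with thallium stimulus after 20 min compound exposure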
KCNQ1 act – potentiators or activators of human KCNQ1 potassium channel | CHO-K1 KCNQ1, thallium flux FluxOR fluorescence; hits give high values | B-score at 10 µM | actives 0.35% (n = 310,000) | P51787;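 active = fluorescence ratio B-score, a plate-corrected score, at least three library SD, with initial intensity B-score within 5 SD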
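System: CHO-K1 cells stably expressing KCNQ1 / Medium: assay buffer for compound exposure, DMSO matched across wells / Reagent: thallium- and potassium-containing depolarizing buffer / Compound: one concentration, matched DMSO / Incubation: 20 min compound pretreatment at room temperature / Measured by: kinetic FluxOR fluorescence, 10 s baseline plus 110 s post-stimulus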
KCNK9 inh conf – confirmation of human KCNK9 potassium channel inhibitors | actives 43% (n = 4,900) | HEK293 KCNK9 cells, FluxOR thallium flux fluorescence | AID 492992 | inhibition, % at 10 µM | shares compounds with KCNK9 inh;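 active = thallium signal inhibited by more than 5 SD of the compound-free buffer control wells, on both duplicate plates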
Kir21 sel – selectivity of KCNK9 modulators against mouse Kir2.1. actives 4% (n = 4,900). Kir2.1 cells, FluxOR thallium flux fluorescence. inhibition, % at 10 µM. shares compounds with KCNK9 inh;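 active = thallium signal drop more than 5 SD beyond the mean of the no-compound control wells, seen in both duplicate plates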;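 also: signal is fluorescence rise after thallium addition divided by baseline fluorescence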
KCNK9 uninduced – second counter-screen for KCNK9 modulators: effect in non-induced cells. shares compounds with KCNK9 inh. non-induced KCNK9-HEK293, FluxOR thallium flux. inhibition, % at 10 µM. actives 40% (n = 4,900). AID 492997;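 active = thallium signal drop beyond 5 SD of the untreated control mean, on both duplicate plates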
Numbers stand for hits.

What do the screens show for `CCCCn1c(N)c(N(CCC(C)C)C(=O)c2oc3ccc(OCC)cc3c2C)c(=O)[nH]c1=O`?
KCNK3 block: inactive; hERG rescue: inactive; KCNK9 inh: inactive; KCNQ1 inh: inactive; KCNQ1 act: inactive

Results for CCCCc1noc(-c2c(-c3ccccc3Cl)noc2C)n1 ?
KCNK3 block: inactive; Cl transport mod: inactive; hERG rescue: inactive; KCNK9 inh: inactive; KCNQ1 inh: inactive; KCNQ1 act: inactive; KCNK9 inh conf: inactive; Kir21 sel: inactive; KCNK9 uninduced: inactive

What do the screens show for `COCCn1c(SCc2ccc(F)cc2)nc2ccccc2c1=O`?
KCNK3 block: inactive; hERG rescue: inactive; KCNK9 inh: -15; KCNQ1 inh: inactive; KCNQ1 act: inactive; KCNK9 inh conf: 68%; Kir21 sel: inactive; KCNK9 uninduced: 38%

How did COc1ccc(C(=O)Nc2sc3c(c2C(=O)NCc2ccco2)CCCC3)cc1OC do in these assays?
KCNK3 block: inactive; Cl transport mod: inactive; hERG rescue: inactive; KCNK9 inh: -12; KCNQ1 inh: inactive; KCNQ1 act: inactive; KCNK9 inh conf: 31%; Kir21 sel: inactive; KCNK9 uninduced: inactive

Results for O=C(CNC(=O)N1CC(=O)Nc2ccccc21)NCCc1c[nH]c2ccccc12 ?
KCNK3 block: inactive; hERG rescue: inactive; KCNK9 inh: inactive; KCNQ1 inh: inactive; KCNQ1 act: inactive

What do the screens show for `Cc1c(C(=O)N2CCCC2)c(S(=O)(=O)Nc2ccccc2)c(C)n1C`?
KCNK3 block: inactive; hERG rescue: inactive; KCNK9 inh: inactive; KCNQ1 inh: inactive; KCNQ1 act: inactive

What do the screens show for `Cc1cc(Cl)ccc1C(=O)C1CCCN(C(=O)c2ccc3ncccc3c2)C1` (stereo not drawn)?
KCNK3 block: inactive; Cl transport mod: inactive; hERG rescue: inactive; KCNK9 inh: inactive; KCNQ1 inh: inactive; KCNQ1 act: inactive; KCNK9 inh conf: inactive; Kir21 sel: inactive; KCNK9 uninduced: inactive

How did O=C(NN1C(=O)C2C(c3ccccc3)C=CC(c3ccccc3)C2C1=O)c1cccc(Br)c1 (stereo not drawn) do in these assays?
KCNK3 block: inactive; Cl transport mod: inactive; hERG rescue: 11.0; KCNK9 inh: -11.7; KCNQ1 inh: inactive; KCNQ1 act: inactive; KCNK9 inh conf: 62.5%; Kir21 sel: inactive; KCNK9 uninduced: 37.0%

How did COc1ccc(C(C)=O)cc1CSc1ccc2c(c1)OCCO2 do in these assays?
KCNK3 block: inactive; hERG rescue: inactive; KCNK9 inh: inactive; KCNQ1 inh: inactive; KCNQ1 act: inactive; KCNK9 inh conf: inactive; Kir21 sel: inactive; KCNK9 uninduced: inactive

How did CCCn1cnc2scc(-c3ccc(C)c(C)c3)c2c1=O do in these assays?
KCNK3 block: inactive; hERG rescue: inactive; KCNK9 inh: inactive; KCNQ1 inh: inactive; KCNQ1 act: inactive; KCNK9 inh conf: inactive; Kir21 sel: inactive; KCNK9 uninduced: inactive

What do the screens show for `COC(=O)c1cc(S(=O)(=O)N2CCCC(C)C2)cn1C` (stereo not drawn)?
KCNK3 block: inactive; hERG rescue: inactive; KCNK9 inh: inactive; KCNQ1 inh: inactive; KCNQ1 act: inactive

Results for C=CC(=O)NCCCc1cc(C(C)(C)C)c(O)c(C(C)(C)C)c1 ?
KCNK3 block: inactive; Cl transport mod: inactive; hERG rescue: inactive; KCNK9 inh: inactive; KCNQ1 inh: inactive; KCNQ1 act: inactive; KCNK9 inh conf: inactive; Kir21 sel: inactive; KCNK9 uninduced: inactive

How did Cn1c(=O)[nH]c(=O)c2c1nc(Br)n2Cc1ccccc1F do in these assays?
KCNK3 block: inactive; Cl transport mod: inactive; hERG rescue: inactive; KCNK9 inh: inactive; KCNQ1 inh: inactive; KCNQ1 act: inactive; KCNK9 inh conf: inactive; Kir21 sel: inactive; KCNK9 uninduced: inactive

Results for COc1cccc(/C=C2\SC(=S)N(CC3CCCO3)C2=O)c1 (stereo not drawn) ?
KCNK3 block: inactive; Cl transport mod: inactive; hERG rescue: inactive; KCNK9 inh: inactive; KCNQ1 inh: inactive; KCNQ1 act: inactive; KCNK9 inh conf: inactive; Kir21 sel: inactive; KCNK9 uninduced: inactive

Results for O=C(CCCSc1ccc(Cl)cc1)Nc1ccccc1O ?
KCNK3 block: inactive; hERG rescue: inactive; KCNK9 inh: inactive; KCNQ1 inh: 9; KCNQ1 act: inactive; KCNK9 inh conf: inactive; Kir21 sel: inactive; KCNK9 uninduced: inactive

How did COCc1ccc(C(=O)N2CCCC(C(=O)c3ccc(SC)cc3)C2)s1 (stereo not drawn) do in these assays?
KCNK3 block: inactive; hERG rescue: inactive; KCNK9 inh: inactive; KCNQ1 inh: inactive; KCNQ1 act: inactive; KCNK9 inh conf: inactive; Kir21 sel: inactive; KCNK9 uninduced: inactive

How did CCOc1ccccc1OCCOc1ccccc1CC do in these assays?
KCNK3 block: inactive; Cl transport mod: inactive; hERG rescue: inactive; KCNK9 inh: inactive; KCNQ1 inh: inactive; KCNQ1 act: inactive; KCNK9 inh conf: inactive; Kir21 sel: inactive; KCNK9 uninduced: inactive

How did Cc1ccc(C2(c3noc(CN4CCC(c5ccncc5)CC4)n3)CCCC2)cc1 do in these assays?
KCNK3 block: inactive; hERG rescue: inactive; KCNK9 inh: inactive; KCNQ1 inh: inactive; KCNQ1 act: inactive; KCNK9 inh conf: inactive; Kir21 sel: inactive; KCNK9 uninduced: inactive

What do the screens show for `COc1ccc(CCNC(=O)CSc2nc3scc(-c4ccccc4)c3c(=O)[nH]2)cc1`?
KCNK3 block: inactive

How did Cc1cc(C)c(NC(=O)c2cccc3c2C(=O)N(C2CCCCC2)C3)c(C)c1 do in these assays?
KCNK3 block: inactive; hERG rescue: inactive; KCNK9 inh: -12; KCNQ1 inh: inactive; KCNQ1 act: inactive; KCNK9 inh conf: inactive; Kir21 sel: inactive; KCNK9 uninduced: 52.0%

How did Cc1cccc2nc(-c3ccccc3)nc(N[C@@H](CO)c3ccccc3)c12 do in these assays?
KCNK3 block: inactive; Cl transport mod: inactive; hERG rescue: inactive; KCNK9 inh: -8.33; KCNQ1 inh: inactive; KCNQ1 act: inactive; KCNK9 inh conf: 50.0%; Kir21 sel: inactive; KCNK9 uninduced: 43.5%

What do the screens show for `COc1ccc(C(=O)Nc2ccc(C)c(S(=O)(=O)N3CCCCCC3)c2)cc1`?
KCNK3 block: inactive; Cl transport mod: inactive; hERG rescue: inactive; KCNK9 inh: inactive; KCNQ1 inh: inactive; KCNQ1 act: inactive

Results for CCN(CC)S(=O)(=O)c1ccc(N2CCc3ccccc3C2)nc1 ?
KCNK3 block: inactive; hERG rescue: inactive; KCNK9 inh: inactive; KCNQ1 inh: inactive; KCNQ1 act: inactive; KCNK9 inh conf: inactive; Kir21 sel: inactive; KCNK9 uninduced: inactive

What do the screens show for `C/C(=N/OC(=O)c1ccccc1Br)c1ccc(C)cc1`?
KCNK3 block: inactive; hERG rescue: inactive; KCNK9 inh: -12; KCNQ1 inh: inactive; KCNQ1 act: inactive; KCNK9 inh conf: 58%; Kir21 sel: inactive; KCNK9 uninduced: 34%
